Assays:
Format in all cases: nucleic-acid assay
Nucleic Acid [1] = test: Association constant for binding to AATT 28-mer AATT hairpin
How it was run: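 Fluorometric equilibrium titration at 20 °C in 50 mM Tris, 100 mM NaCl, pH 7.5. A fixed 0.7-1.6 nM dye in a silanized quartz cuvette was titrated with excess 28-mer T4-looped AATT hairpin (3.54 μM stock). The rise in fluorescence was fitted to the quadratic binding equation, with dilution taken into account. Above about 4 × 10^9 M^-1, dye concentration was an extra fitting parameter.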

Nucleic Acid [2] = test: Association constant for binding to AATT duplex
How it was run: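 Fluorometric equilibrium titration at 20 °C in 50 mM Tris, 100 mM NaCl, pH 7.5. The fluorescence increase was fitted to the quadratic binding equation, with dilution corrected.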

Nucleic Acid [3] = test: Kinetically Defined Association Constant for 28-mer AATT hairpin.
How it was run: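 Stopped-flow fluorescence at 20 °C, pH 7.5 (50 mM Tris, 0.1 M NaCl). 2 nM dye was mixed with excess 28-mer AATT hairpin, with excitation at 366 nm and emission through a 418 nm cutoff filter. Inverse time constants from monoexponential traces versus concentration gave kon. koff came from dissociation with excess poly[d(A-5BrU)]. Kkin = kon/koff.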

`CN1CCN(c2ccc3[nH]c(-c4ccc5[nH]c(-c6ccc(O)cc6)nc5c4)nc3c2)CC1` was tested, and the Ka (Nucleic Acid [1]) was 5.2e-08 M⁻¹, the Ka (Nucleic Acid [2]) was 4.1e-08 M⁻¹ and the Kkin (Nucleic Acid [3]) was 5.9e-08 M⁻¹.
